Screens as filed in PubChem.
In the library only some 1.1% were active in any assay of this set; here they are far more common.
FAS-TE inh – blocks the thioesterase domain of human fatty acid synthase | P49327 | recombinant FAS-TE, OMFH fluorogenic substrate, fluorescence endpoint | inhibition, % at 15 µM | actives 0.67% (n = 360,000);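 active = compounds whose normalised, plate-corrected inhibition of enzyme fluorescence in the single-dose primary screen is 50% or more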
Arrestin-AP2 inh – inhibitors of human beta-arrestin and AP2 interaction. FITC-arrestin peptide / GST-AP2 beads, flow cytometry; AP2 beta2 appendage carries R879A mutation. inhibition, % at 10 µM. actives 0.31% (n = 340,000). AID 504490;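 active = inhibition above a set limit, near 3 SD of compounds lacking own fluorescence, cut at about 54% in these data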
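System: GST-AP2 R879A bound to glutathione beads, E. coli-expressed. Also added: 50 nM FITC-arrestin peptide. Schedule: compound with beads 12 min RT, then probe 1 h RT. Signal: bead flow cytometry, FITC channel. Read-out basis: percent response.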
GASC-1 inh – inhibitors of human GASC-1 (JMJD2C) demethylase; actives 0.069% (n = 330,000); inhibition, % at 2.35 µM; Q9H3R0; AID 2099; GST-JMJD2C(1-420) H3K9me3 demethylation, DELFIA europium;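 active = more than half of a compound's replicate wells show inhibition beyond 50%, single wells judged on their own value; inconclusive = some, but no more than half, of replicates pass 50% inhibition; inactive = no replicate passes 50% inhibition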;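 also: signal counts dimethyl H3K9 product captured on neutravidin plate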
Target sequence (Q9H3R0 1-420 limits assumed): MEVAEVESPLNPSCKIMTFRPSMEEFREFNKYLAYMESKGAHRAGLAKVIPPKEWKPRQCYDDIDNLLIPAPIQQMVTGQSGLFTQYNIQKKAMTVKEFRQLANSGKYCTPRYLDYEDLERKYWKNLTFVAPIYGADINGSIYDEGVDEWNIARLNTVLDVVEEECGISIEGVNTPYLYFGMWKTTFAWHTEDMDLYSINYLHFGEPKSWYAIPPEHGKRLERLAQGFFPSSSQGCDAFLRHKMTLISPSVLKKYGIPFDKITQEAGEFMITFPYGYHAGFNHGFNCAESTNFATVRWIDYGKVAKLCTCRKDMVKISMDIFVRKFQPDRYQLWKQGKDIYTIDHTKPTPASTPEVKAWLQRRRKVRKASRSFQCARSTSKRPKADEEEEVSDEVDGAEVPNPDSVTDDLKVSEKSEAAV
SENP1 FRET inh – inhibitors of human SENP1 SUMO protease catalytic domain. Q9P0U3. inhibition, % at 10 µM. recombinant SENP1 catalytic domain, CyPet-SUMO1-YPet FRET cleavage. actives 0.21% (n = 360,000);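 active = inhibition at least 30% at 10 µM, raw YFP signal under a set limit, fluorescence ratio 0.5 to 1.5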
Target sequence (Q9P0U3 419-644 limits assumed): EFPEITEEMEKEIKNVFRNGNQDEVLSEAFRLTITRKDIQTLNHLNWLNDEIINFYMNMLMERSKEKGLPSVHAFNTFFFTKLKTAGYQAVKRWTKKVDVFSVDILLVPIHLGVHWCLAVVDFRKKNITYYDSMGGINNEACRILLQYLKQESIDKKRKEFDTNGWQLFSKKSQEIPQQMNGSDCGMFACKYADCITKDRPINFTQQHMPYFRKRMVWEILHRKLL
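Assay system: hSENP1 catalytic domain, recombinant. Amount: SENP1 enzyme, 20 pM final. Schedule: 50 min reaction, RT, dark. Technique: FRET, CFP and YFP emission. Control set: no-enzyme wells low, DMSO-plus-enzyme wells high control.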
FAS-TE conf – confirmation of human fatty acid synthase thioesterase inhibitors. shares compounds with FAS-TE inh. AID 624325. actives 45% (n = 2,300). inhibition, % at 15 µM. recombinant FAS-TE, OMFH fluorogenic substrate, fluorescence;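 active = compounds inhibiting the enzyme by at least 50% at 15 µM in any one of the replicates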
Numbers stand for hits; 0 = inactive; ? = inconclusive; - = no result shown.

SMILES	FAS-TE inh	Arrestin-AP2 inh	GASC-1 inh	SENP1 FRET inh	FAS-TE conf
COc1ccc(C(=O)Nc2cc([N+](=O)[O-])ccc2N2CCCC2)cc1	58	0	0	0	52
C[C@@H]1CN([C@H](C)CO)C(=O)CCCn2nncc2CO[C@H]1CN(C)S(=O)(=O)c1cccc(C#N)c1	0	-	-	0	-
O=C1S/C(=C\c2ccc(O)c([N+](=O)[O-])c2)C(=O)N1Cc1cccc([N+](=O)[O-])c1	78.4	0	0	0	51.2
Cc1cc(C)c(Nc2cc(S(=O)(=O)O)c(N)c3c2C(=O)c2ccccc2C3=O)c(C)c1	74.9	0	0	0	0
CCCN1CCC(Oc2cccc(C(=O)NCCc3ccccc3)c2)CC1	0	0	0	0	-
CCOC(=O)C1(CC)NC(c2ccco2)C2C(=O)N(c3ccc(C)cc3)C(=O)C21 (stereo not given)	0	0	0	0	-
Fc1ccc(-c2cc3nc4c(c(N5CCOCC5)n3n2)CCCC4)cc1	0	0	0	0	-
C[C@@]12C(=O)Nc3ccc(Br)cc3C(=O)N1[C@H]1c3cc(Cl)ccc3OC[C@@H]1[C@@H]2c1ccccc1	93.8	0	0	0	0
O=C(CCSc1ccccc1Cl)Nc1cccc([N+](=O)[O-])c1	52	0	0	0	0
COc1ccc([N+](=O)[O-])cc1NC(=O)CCC(=O)c1cccs1	65.0	0	0	0	48.5
N#C/C(=C\c1ccc(OCc2ccc(Cl)cc2)cc1)C(=O)Nc1cccc(C(=O)O)c1	53	0	0	0	0
Cc1ccc(NC(=O)c2cc(S(=O)(=O)N(C)C)ccc2N2CCCC2)cc1F	51	0	0	0	58
CCCn1c(N)c(C(=O)COC(=O)CNC(=O)c2ccc(C)c(C)c2)c(=O)n(C)c1=O	0	0	-	0	-
Cc1cccc(OC(C)C(=O)N/N=C\c2ccncc2)c1 (stereo not given)	0	0	0	0	-
COc1ccc([C@@H]2[C@@H]3C(=O)N(C(C)(C)C)C(=O)[C@@H]3[C@]3(Cc4ccccc4)C(=O)N(c4ccccc4)C(=O)N23)cc1	0	0	0	0	-
O=C(c1ccccc1)N(C(=O)c1ccccc1)c1ncnc2c1C(c1ccccc1)c1c(ccc3ccccc13)O2 (stereo not given)	62	0	0	0	0
CCc1ccc(C(O)c2ncc(-c3cccc(C(F)(F)F)c3)[nH]2)cc1 (stereo not given)	0	-	-	0	-
Cn1cc(CNC(=O)Nc2ccc3c(c2)OCO3)cn1	0	0	0	0	-
Cc1ccc(NC(=O)C2=C(c3ccccc3)S(=O)(=O)CCS2(=O)=O)cc1	75.4	0	0	0	83.0
O=c1oc(-c2ccccc2Br)nc2ccccc12	60.6	0	0	0	52.8
CCOc1ccc(CCN2C(=O)C(=O)N([C@@H](Cc3ccc(O)cc3)CN3CCC[C@H]3CN3C(=O)C(=O)NC[C@@H]3Cc3ccccc3)C[C@@H]2Cc2ccc(O)cc2)cc1	0	-	-	0	-
Cc1ccc(N2C(=O)C3CCCN3C2=S)c(C)c1 (stereo not given)	0	0	0	0	-
O=C(CSc1n[nH]c(-c2ccco2)n1)Nc1sc2c(c1C(=O)Nc1ccccc1)CCCC2	0	0	0	0	-
COCCCn1c(=NC(=O)c2ccccc2)c(C#N)cc2c(=O)n3cccc(C)c3nc21	51.3	0	0	0	0
Cc1cccc(N(CC(=O)NC2CCCC2)C(=O)c2nsc(Cl)c2Cl)c1C	0	0	0	0	-
SMILES	FAS-TE inh	Arrestin-AP2 inh	GASC-1 inh	SENP1 FRET inh	FAS-TE conf
Cc1ccc([N+](=O)[O-])cc1NC(=O)CN(C1CCCCC1)S(=O)(=O)c1ccc(Cl)cc1	54	0	0	0	0
CCN(CC(=O)NCc1ccc(Cl)cc1)C(=O)/C=C/c1ccc(Cl)c([N+](=O)[O-])c1	65	0	0	0	0
O=C1c2ccccc2C(=O)N1Cc1ccco1	0	0	0	0	-
Cc1ccc(C)c(OCCC(=O)OCC(=O)N(C)c2c(N)n(Cc3ccccc3)c(=O)[nH]c2=O)c1	0	0	0	0	-
Cc1cc(NS(=O)(=O)N(C)C)ccc1C(C)C	0	0	0	0	-
O=C(N/N=C/c1ccc[nH]1)c1cc2ccccc2cc1O	0	0	0	0	-
CC1CN(CCC(=O)Nc2ccc3c(c2)OCO3)CC(C)O1 (stereo not given)	0	0	0	0	-
COc1ccc(C(=O)N/C(=C\c2cn(S(=O)(=O)N(C)C)c3ccccc23)C(=O)N2CCOCC2)cc1	82	0	0	0	71
CN(C)c1ccc(-c2ccnc3c2CC(C)(C(=O)NCCC(F)(F)F)O3)cc1 (stereo not given)	0	-	-	0	-
CN1C(C(=O)NCc2cccc(Br)c2)CC2Cn3c(nc4cc(Cl)c(Cl)cc43)C21 (stereo not given)	57	0	0	0	44
Cc1ccc(N2C(=O)N3[C@H]4c5ccccc5OC[C@@H]4[C@@H](c4ccccc4)[C@@]3(C)C2=O)cc1	55	0	0	0	0
COc1cc(C(=O)N/C(=C\c2cn(S(=O)(=O)N(C)C)c3ccccc23)C(=O)N2CCCC2)cc(OC)c1OC	0	0	0	0	-
Cc1ccc(C(=O)N/C(=C\c2cccc([N+](=O)[O-])c2)C(=O)Nc2cccc(C(=O)O)c2)cc1	55.3	0	0	0	59.8
CC(=O)N1CC(c2ccccc2)C(c2ccc(Cl)cc2)=N1 (stereo not given)	0	0	0	0	-
O=[N+]([O-])c1ccc(Cl)c(S(=O)(=O)Nc2ccc(-c3ccc(N4CCCC4)nn3)cc2)c1	67	0	0	0	27
C[C@]12C(=O)N(c3cccc(F)c3)C(=O)N1[C@H]1c3ccccc3OC[C@@H]1[C@H]2c1ccccc1	68	0	0	0	0
Cc1ccc([N+](=O)[O-])cc1NC(=O)CN(C(=O)c1ccccc1Cl)C1CCCCC1	74	0	0	0	0
C[C@@]12C(=O)Nc3ccc(Br)cc3C(=O)N1[C@H]1c3ccccc3OC[C@@H]1[C@@H]2c1ccccc1	87.9	0	0	0	0
COc1ccc([N+](=O)[O-])cc1NC(=O)CCCOc1ccccc1	67.8	0	0	0	70.6
COc1ccc(C(=O)Nn2c(SCC(=O)c3ccccc3)nc3ccccc3c2=O)cc1	0	0	0	0	-
CCOC1=C2[C@H](c3ccccc3)N(S(=O)(=O)c3ccc(C)cc3)C(C(C)(C)C)[C@H]2n2c(=O)n(-c3ccccc3)c(=O)n2C1 (stereo not given in full)	88.6	-	-	0	0
COc1ccc([N+](=O)[O-])cc1NC(=O)CSCc1ccccc1	62.4	0	0	0	0
C[C@]12C(=O)N(c3ccccc3)C(=O)N1[C@H]1c3ccccc3OC[C@@H]1[C@H]2c1ccccc1	79	0	0	0	0
Cc1nc2cc(NS(=O)(=O)c3ccccc3F)ccc2s1	0	0	0	0	-
CCOC(=O)[C@@H]1[C@H]2COc3ccccc3[C@@H]2N2C(=O)N(c3ccc(C(F)(F)F)cc3)C(=O)[C@@]12C	0	0	0	0	-
O=[N+]([O-])c1ccc(CN2CC(N3CCC(Cc4ccccc4)CC3)CS2(=O)=O)cc1 (stereo not given)	51	-	-	0	57
